Laboratory results: ChEMBL document CHEMBL1137710, “Synthesis and in vitro antitumor activity of new quinoxaline derivatives” (2009)

Experiments:
Format in all cases: functional
TK-10 = test: Growth inhibition of human TK10 cells after 48 hrs by sulforhodamine B assay; conditions: TK-10, 48 h; for CC50: read-out: pLC50 (the source's name) (converted); for TGI: read-out: pTGI (converted)
Summary of the method: (§1)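 Run in the NCI 60-human-tumour-cell-line panel, tested over a 5-log dose range. Dose–response curves gave three values per cell line, each as a log10 molar concentration: GI50 (50% inhibition of net cell growth), TGI (total inhibition of net growth) and LC50 (50% net cell death). The mean graph midpoint is the arithmetic mean over all lines, with insensitive lines entered at the highest concentration tested.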

OVCAR-3 = test: Growth inhibition of human OVCAR-3 cells after 48 hrs by sulforhodamine B assay; conditions: OVCAR-3, 48 h; for CC50: read-out: pLC50 (the source's name) (converted); for TGI: read-out: pTGI (converted)
Summary of the method: (§2)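 NCI 60-human-tumor-cell-line panel, with compounds tested over a 5-log dose range. Values are taken from dose-response curves as log10 molar concentrations: GI50 is 50% net growth inhibition, TGI is total growth inhibition, and LC50 is 50% net cell death.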

SF-539 = test: Growth inhibition of human SF539 cells after 48 hrs by sulforhodamine B assay; conditions: SF-539, 48 h; for TGI: read-out: pTGI (converted); summary of the method: as §2
NCI/ADR-RES = test: Growth inhibition of human NCI/ADR-RES cells after 48 hrs by sulforhodamine B assay; conditions: for CC50: read-out: pLC50 (the source's name) (converted); for TGI: read-out: pTGI (converted); summary of the method: as §2
SR = test: Growth inhibition of human SR cells after 48 hrs by sulforhodamine B assay; summary of the method: as §1
UACC-257 = test: Growth inhibition of human UACC257 cells after 48 hrs by sulforhodamine B assay; conditions: UACC-257, 48 h; for CC50: read-out: pLC50 (the source's name) (converted); for TGI: read-out: pTGI (converted); summary of the method: as §1
OVCAR-5 = test: Growth inhibition of human OVCAR5 cells after 48 hrs by sulforhodamine B assay; conditions: OVCAR-5, 48 h; for CC50: read-out: pLC50 (the source's name) (converted); for TGI: read-out: pTGI (converted); summary of the method: as §2
MDA-MB-231 = test: Growth inhibition of human MDA-MB-231 cells after 48 hrs by sulforhodamine B assay; conditions: MDA-MB-231, 48 h; for CC50: read-out: pLC50 (the source's name) (converted); for TGI: read-out: pTGI (converted); summary of the method: as §2
A498 = test: Growth inhibition of human A498 cells after 48 hrs by sulforhodamine B assay; conditions: A498, 48 h; for CC50: read-out: pLC50 (the source's name) (converted); for TGI: read-out: pTGI (converted); summary of the method: as §2
HL-60(TB) = test: Growth inhibition of human HL-60(TB) cells after 48 hrs by sulforhodamine B assay; conditions: HL-60, 48 h; for TGI: read-out: pTGI (converted)
Summary of the method: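 Tested only on compounds active in a three-line prescreen, in the NCI 60-human-tumour-cell-line panel over a 5-log dose range. Values come from dose–response curves as log10 molar GI50, the concentration inhibiting 50% net cell growth. Log10 TGI (total growth inhibition) and log10 LC50 (50% net cell death) were derived too. Mean graph midpoints include insensitive lines at the highest concentration tested.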

COLO 205 = test: Growth inhibition of human COLO205 cells after 48 hrs by sulforhodamine B assay; conditions: COLO 205, 48 h; for TGI: read-out: pTGI (converted); summary of the method: as §2
SNB-19 = test: Growth inhibition of human SNB19 cells after 48 hrs by sulforhodamine B assay; conditions: SNB-19, 48 h; for TGI: read-out: pTGI (converted); summary of the method: as §1
MOLT-4 = test: Growth inhibition of human MOLT4 cells after 48 hrs by sulforhodamine B assay; conditions: MOLT-4, 48 h; for TGI: read-out: pTGI (converted); summary of the method: as §2
NCI-H460 = test: Growth inhibition of human NCI-H460 cells after 48 hrs by sulforhodamine B assay; conditions: NCI-H460, 48 h; for TGI: read-out: pTGI (converted); summary of the method: as §2
OVCAR-8 = test: Growth inhibition of human OVCAR8 cells after 48 hrs by sulforhodamine B assay; conditions: OVCAR-8, 48 h; for CC50: read-out: pLC50 (the source's name) (converted); for TGI: read-out: pTGI (converted); summary of the method: as §2
[1] = Growth inhibition of human Hs 578T cells after 48 hrs by sulforhodamine B assay; conditions: for CC50: read-out: pLC50 (the source's name) (converted); for TGI: read-out: pTGI (converted); summary of the method: as §2
NCI-H226 = test: Growth inhibition of human NCI-H226 cells after 48 hrs by sulforhodamine B assay; conditions: NCI-H226, 48 h; for TGI: read-out: pTGI (converted); summary of the method: as §2
ACHN = test: Growth inhibition of human ACHN cells after 48 hrs by sulforhodamine B assay
PC-3 = test: Growth inhibition of human PC3 cells after 48 hrs by sulforhodamine B assay; conditions: PC-3, 48 h; for CC50: read-out: pLC50 (the source's name) (converted); for TGI: read-out: pTGI (converted); summary of the method: as §2
KM12 = test: Growth inhibition of human KM12 cells after 48 hrs by sulforhodamine B assay; conditions: KM12, 48 h; for TGI: read-out: pTGI (converted); summary of the method: as §2
CCRF-CEM = test: Growth inhibition of human CCRF-CEM cells after 48 hrs by sulforhodamine B assay; conditions: for TGI: read-out: pTGI (converted); summary of the method: as §2
RXF 393 = test: Growth inhibition of human RXF393 cells after 48 hrs by sulforhodamine B assay; conditions: RXF 393, 48 h; for CC50: read-out: pLC50 (the source's name) (converted); for TGI: read-out: pTGI (converted); summary of the method: as §2
SN12C = test: Growth inhibition of human SN12C cells after 48 hrs by sulforhodamine B assay; conditions: for CC50: read-out: pLC50 (the source's name) (converted); for TGI: read-out: pTGI (converted); summary of the method: as §1
T47D = test: Growth inhibition of human T47D cells after 48 hrs by sulforhodamine B assay; conditions: for CC50: read-out: pLC50 (the source's name) (converted); for TGI: read-out: pTGI (converted); summary of the method: as §1
Malme-3M = test: Growth inhibition of human MALME-3M cells after 48 hrs by sulforhodamine B assay; conditions: for CC50: read-out: pLC50 (the source's name) (converted); for TGI: read-out: pTGI (converted); summary of the method: as §2

Nc1cc(N)c2nc(-c3ccccc3)c(Sc3ccc(Cl)c(Cl)c3)nc2c1
GI50 (TK-10): 5.89 µM | CC50 (TK-10): 53.7 µM | TGI (TK-10): 20 µM | GI50 (OVCAR-3): 11.7 µM | CC50 (OVCAR-3): > 100 µM | TGI (OVCAR-3): 46.8 µM | GI50 (SF-539): 14.5 µM | LC50 (SF-539): > 100 µM | TGI (SF-539): 41.7 µM | GI50 (NCI/ADR-RES): 19.1 µM | CC50 (NCI/ADR-RES): > 100 µM | TGI (NCI/ADR-RES): 60.3 µM | GI50 (SR): 4.68 µM | LC50 (concentration giving 50% net cell death) (SR): > 100 µM | TGI (SR; read-out: pTGI (converted)): 35.5 µM | GI50 (UACC-257): 17.8 µM | CC50 (UACC-257): > 100 µM | TGI (UACC-257): 58.9 µM | GI50 (OVCAR-5): 38.9 µM | CC50 (OVCAR-5): 91.2 µM | TGI (OVCAR-5): 58.9 µM | GI50 (MDA-MB-231): 16.6 µM | CC50 (MDA-MB-231): > 100 µM | TGI (MDA-MB-231): 53.7 µM | GI50 (A498): 17 µM | CC50 (A498): 57.5 µM | TGI (A498): 30.9 µM | GI50 (HL-60(TB)): 7.94 µM | LC50 (HL-60(TB)): > 100 µM | TGI (HL-60(TB)): > 100 µM | GI50 (COLO 205): 10.7 µM | LC50 (50% net cell kill) (COLO 205): > 100 µM | TGI (COLO 205): 33.9 µM | GI50 (SNB-19): 17 µM | LC50 (SNB-19): > 100 µM | TGI (SNB-19): 57.5 µM | GI50 (MOLT-4): 4.07 µM | LC50 (MOLT-4): > 100 µM | TGI (MOLT-4): > 100 µM | GI50 (NCI-H460): 10.5 µM | LC50 (50% net cell kill) (NCI-H460): > 100 µM | TGI (NCI-H460): 33.9 µM | GI50 (OVCAR-8): 24.5 µM | CC50 (OVCAR-8): > 100 µM | TGI (OVCAR-8): > 100 µM | GI50 [1]: 30.2 µM | CC50 [1]: > 100 µM | TGI [1]: > 100 µM | GI50 (NCI-H226): 3.02 µM | LC50 (NCI-H226): > 100 µM | TGI (NCI-H226): 9.12 µM | GI50 (ACHN): 1.7 µM | CC50 (ACHN; read-out: pLC50 (the source's name) (converted)): 5.62 µM | TGI (ACHN; read-out: pTGI (converted)): 3.09 µM | GI50 (PC-3): 3.47 µM | CC50 (PC-3): > 100 µM | TGI (PC-3): 15.5 µM | GI50 (KM12): 11.2 µM | LC50 (50% net cell kill) (KM12): > 100 µM | TGI (KM12): > 100 µM | GI50 (CCRF-CEM): 2.51 µM | LC50 (CCRF-CEM): > 100 µM | TGI (CCRF-CEM): > 100 µM | GI50 (RXF 393): 12.3 µM | CC50 (RXF 393): 60.3 µM | TGI (RXF 393): 26.9 µM | GI50 (SN12C): 7.59 µM | CC50 (SN12C): 64.6 µM | TGI (SN12C): 23.4 µM | GI50 (T47D): 13.2 µM | CC50 (T47D): > 100 µM | TGI (T47D): > 100 µM | GI50 (Malme-3M): 19.5 µM | CC50 (Malme-3M): > 100 µM | TGI (Malme-3M): 50.1 µM

COc1ccc(Sc2nc3cc(N)cc(N)c3nc2-c2ccccc2)cc1
GI50 (TK-10): 12.9 µM | CC50 (TK-10): 72.4 µM | TGI (TK-10): 30.2 µM | CC50 (OVCAR-3): > 100 µM | TGI (OVCAR-3): > 100 µM | GI50 (SF-539): 10 µM | LC50 (SF-539): > 100 µM | TGI (SF-539): > 100 µM | GI50 (NCI/ADR-RES): > 100 µM | CC50 (NCI/ADR-RES): > 100 µM | TGI (NCI/ADR-RES): > 100 µM | GI50 (UACC-257): 43.7 µM | CC50 (UACC-257): > 100 µM | TGI (UACC-257): > 100 µM | GI50 (OVCAR-5): > 100 µM | CC50 (OVCAR-5): > 100 µM | TGI (OVCAR-5): > 100 µM | GI50 (MDA-MB-231): > 100 µM | CC50 (MDA-MB-231): > 100 µM | TGI (MDA-MB-231): > 100 µM | GI50 (A498): 17.4 µM | CC50 (A498): 60.3 µM | TGI (A498): 32.4 µM | GI50 (HL-60(TB)): 4.27 µM | LC50 (HL-60(TB)): > 100 µM | TGI (HL-60(TB)): > 100 µM | GI50 (COLO 205): 19.5 µM | LC50 (50% net cell kill) (COLO 205): > 100 µM | TGI (COLO 205): > 100 µM | GI50 (SNB-19): > 100 µM | LC50 (SNB-19): > 100 µM | TGI (SNB-19): > 100 µM | GI50 (MOLT-4): 4.17 µM | LC50 (MOLT-4): > 100 µM | TGI (MOLT-4): > 100 µM | GI50 (NCI-H460): 20 µM | LC50 (50% net cell kill) (NCI-H460): > 100 µM | TGI (NCI-H460): > 100 µM | GI50 (OVCAR-8): > 100 µM | CC50 (OVCAR-8): > 100 µM | TGI (OVCAR-8): > 100 µM | GI50 [1]: > 100 µM | CC50 [1]: > 100 µM | TGI [1]: > 100 µM | LC50 (NCI-H226): > 100 µM | TGI (NCI-H226): > 100 µM | GI50 (PC-3): 1.74 µM | CC50 (PC-3): 19.1 µM | TGI (PC-3): 5.13 µM | GI50 (KM12): 28.2 µM | LC50 (50% net cell kill) (KM12): > 100 µM | TGI (KM12): > 100 µM | GI50 (CCRF-CEM): 2.29 µM | LC50 (CCRF-CEM): > 100 µM | TGI (CCRF-CEM): 8.32 µM | GI50 (RXF 393): 3.09 µM | CC50 (RXF 393): > 100 µM | TGI (RXF 393): 17 µM | GI50 (SN12C): 6.03 µM | CC50 (SN12C): 87.1 µM | TGI (SN12C): 24 µM | GI50 (T47D): > 100 µM | CC50 (T47D): > 100 µM | TGI (T47D): > 100 µM | GI50 (Malme-3M): 33.1 µM | CC50 (Malme-3M): > 100 µM | TGI (Malme-3M): 95.5 µM
